Laboratory results: ChEMBL document CHEMBL2062521, “Discovery of 1-(β-amino substituted-β-alanyl)-N,N-dimethylindoline-2-carboxamides as novel nonpeptide antagonists of nociceptin/orphanin FQ receptor: efficient design, synthesis, and structure-activity relationship studies” (Eur J Med Chem, 2012)
Activity calls are given as the source filed them. The rule behind the calls is not given here.

Experiments:
Nociceptin receptor [1] = biological target: T1, Nociceptin receptor (Homo sapiens, UniProt P41146); experiment: Displacement of [3H]N/OFQ from human recombinant ORL1 receptor expressed in HEK293 cells after 45 mins by scintillation proximity assay; format: cell-based
Method in brief: (§1)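 Compound at 10^-11–10^-5 M (six 10-fold steps), duplicates; nonspecific binding with 1 µM N/OFQ. IC50 by nonlinear regression, Ki by Cheng–Prusoff; percent inhibition reported at 1 µM.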

Mu-type opioid receptor = Mu-type opioid receptor (Homo sapiens, UniProt P35372); experiment: Displacement of [3H]DAMGO from human recombinant MOP receptor expressed in CHO-K1 cells after 45 mins by scintillation proximity assay; format: cell-based
Nociceptin receptor [2] = biological target: T1, Nociceptin receptor; experiment: Antagonist activity at human recombinant ORL1 receptor expressed in HEK293 cells assessed as inhibition of N/OFQ-induced [35S]GTPgammaS binding to alpha-unit of G-protein after 1.5 hrs by scintillation counting; format: functional, cell-based
Method in brief: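 Membranes from HEK-293 cells expressing hNOP receptor, incubated 1.5 h at 25 °C with 10 nM N/OFQ and compound at six concentrations (0.1 nM–10 µM) in 20 mM HEPES pH 7.4, 100 mM NaCl, 5 mM MgCl2, 1 mM EDTA, 5 µM GDP, 400 pM [35S]GTPγS, WGA-SPA beads. Duplicates; NSB with 10 µM unlabelled GTPγS; basal without ligands.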

Homo sapiens = species on record: Homo sapiens; experiment: Selectivity ratio of Ki for human recombinant MOP receptor to Ki for human recombinant ORL1 receptor
[3] = Half life in human liver microsomes by HPLC/MS/MS analysis; format: ADME, Microsome
Nociceptin receptor [4] = biological target: T1, Nociceptin receptor; experiment: Displacement of [3H]N/OFQ from human recombinant ORL1 receptor expressed in HEK293 cells at 1 uM after 45 mins by scintillation proximity assay; format: cell-based; method in brief: as §1

T1 sequence (P41146 whole entry): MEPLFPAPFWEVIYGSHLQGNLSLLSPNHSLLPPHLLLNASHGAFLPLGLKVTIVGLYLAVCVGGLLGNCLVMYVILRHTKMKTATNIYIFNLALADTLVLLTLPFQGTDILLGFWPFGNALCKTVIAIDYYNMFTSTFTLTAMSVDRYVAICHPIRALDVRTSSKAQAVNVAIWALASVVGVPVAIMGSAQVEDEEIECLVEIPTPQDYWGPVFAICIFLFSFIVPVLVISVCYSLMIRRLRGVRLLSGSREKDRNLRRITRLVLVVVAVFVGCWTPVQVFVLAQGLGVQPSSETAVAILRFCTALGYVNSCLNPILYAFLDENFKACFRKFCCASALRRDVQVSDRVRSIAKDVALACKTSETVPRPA
Mu-type opioid receptor, sequence (P35372 whole entry): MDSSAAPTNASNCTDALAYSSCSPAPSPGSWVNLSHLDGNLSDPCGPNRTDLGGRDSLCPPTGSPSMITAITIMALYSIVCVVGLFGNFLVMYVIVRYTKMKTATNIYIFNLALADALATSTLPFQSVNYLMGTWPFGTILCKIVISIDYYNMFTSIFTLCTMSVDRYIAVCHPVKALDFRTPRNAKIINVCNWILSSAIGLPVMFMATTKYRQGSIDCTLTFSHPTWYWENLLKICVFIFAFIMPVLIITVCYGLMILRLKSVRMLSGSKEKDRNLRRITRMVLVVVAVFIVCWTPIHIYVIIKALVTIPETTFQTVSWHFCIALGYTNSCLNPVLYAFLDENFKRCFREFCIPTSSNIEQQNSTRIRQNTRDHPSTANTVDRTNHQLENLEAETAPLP

Ki (Nociceptin receptor [1]) [µM] | Ki (Mu-type opioid receptor) [µM] | IC50 (Nociceptin receptor [2]) [µM] | Ratio Ki (Homo sapiens) | half-life [3] [min] | inhibition (Nociceptin receptor [4]) | Compound
0.00303 | 0.0672 | 0.044 | 22 | 24 | – | Cc1ccccc1C1CCN(CCC(=O)N2c3ccccc3C[C@H]2C(=O)N(C)C)CC1
0.0136 | 0.0807 | 0.138 | 5.9 | 55 | – | CN(C)C(=O)[C@@H]1Cc2ccccc2N1C(=O)CCN1CCC(c2ccccc2)CC1
0.00984 | 0.238 | 0.107 | – | 82 | – | CN(C)C(=O)[C@@H]1Cc2ccccc2N1C(=O)CCN1CCC(c2ccc(F)cc2)CC1
0.00379 | 0.139 | 0.042 | – | 43 | – | Cc1cc(F)ccc1C1CCN(CCC(=O)N2c3ccccc3C[C@H]2C(=O)N(C)C)CC1
0.00096 | 0.0821 | 0.012 | 86 | 19 | – | Cc1cccc(C)c1C1CCN(CCC(=O)N2c3ccccc3C[C@H]2C(=O)N(C)C)CC1
> 0.25 | 0.0284 | – | – | 10 | 23% | CN(C)C(=O)[C@@H]1Cc2ccccc2N1C(=O)CCN1CC2CCC(C1)C2c1ccccc1 (stereo not given in full)
> 0.25 | – | – | – | – | 33% | CN(C)C(=O)C1Cc2ccccc2N1C(=O)CCN1CC[C@@H]2c3ccccc3CC[C@@H]2C1 (mixture of isomers)
0.00555 | 0.138 | 0.116 | 25 | – | – | Cc1ccccc1C1CCN(CCC(=O)N2c3ccccc3CC2C(=O)N(C)C)CC1 (racemic)
> 0.25 | > 0.45 | – | – | – | inactive | CN(C)C(=O)C1Cc2ccccc2N1C(=O)CCN1CCC(N2CCCCC2)CC1 (racemic)
0.128 | 0.0298 | – | 0.23 | – | – | CCOc1ccccc1N1CCN(CCC(=O)N2c3ccccc3CC2C(=O)N(C)C)CC1 (racemic)
> 0.25 | 0.397 | 48 | – | – | 43% | CN(C)C(=O)C1Cc2ccccc2N1C(=O)CCN1CCN(c2ccccc2)CC1 (racemic)
> 0.25 | 0.235 | – | – | – | 37% | CN(C)C(=O)C1Cc2ccccc2N1C(=O)CCN1CCN(c2cnccn2)CC1 (racemic)
> 0.25 | > 0.45 | – | – | – | 21% | CC(c1ccccc1)N1CCN(CCC(=O)N2c3ccccc3CC2C(=O)N(C)C)CC1 (racemic)
> 0.25 | > 0.45 | – | – | – | 11% | CN(C)C(=O)C1Cc2ccccc2N1C(=O)CCN1CCN(C2CCCCC2)CC1 (racemic)
0.101 | > 0.45 | – | – | – | – | CCC(CC)N1CCN(CCC(=O)N2c3ccccc3CC2C(=O)N(C)C)CC1 (racemic)
> 0.25 | > 0.45 | – | – | – | 40% | CCCC(C)N1CCN(CCC(=O)N2c3ccccc3CC2C(=O)N(C)C)CC1 (racemic)

Ki (Nociceptin receptor [1]) [µM] | Ki (Mu-type opioid receptor) [µM] | IC50 (Nociceptin receptor [2]) [µM] | Ratio Ki (Homo sapiens) | half-life [3] [min] | inhibition (Nociceptin receptor [4]) | Compound
0.0262 | 0.502 | 2.3 | 19 | – | – | CN(C)C(=O)C1Cc2ccccc2N1C(=O)CCN1CCC(c2ccccc2)CC1 (racemic)
0.0265 | – | – | – | – | – | CN(C)C(=O)C1Cc2ccccc2N1C(=O)CCN1CCC(c2ccccc2F)CC1 (racemic)
0.0315 | – | – | – | – | – | CN(C)C(=O)C1Cc2ccccc2N1C(=O)CCN1CCC(c2ccccc2C(F)(F)F)CC1 (racemic)
> 0.25 | – | – | – | – | inactive | CN(C)C(=O)C1Cc2ccccc2N1C(=O)CCN1CCC(c2ccccn2)CC1 (racemic)
0.286 | – | – | – | – | – | CN(C)C(=O)C1Cc2ccccc2N1C(=O)CCN1CCC(C2CCCCC2)CC1 (racemic)
> 0.25 | – | – | – | – | 15% | CN(C)C(=O)C1Cc2ccccc2N1C(=O)CCN1CCCC(c2ccccc2)CC1 (racemic)
0.0116 | 0.318 | – | 27 | – | – | Cc1ccccc1N1CCN(CCC(=O)N2c3ccccc3CC2C(=O)N(C)C)CC1 (racemic)
> 0.25 | – | – | – | – | 13% | Cc1cccc(N2CCN(CCC(=O)N3c4ccccc4CC3C(=O)N(C)C)CC2)c1 (racemic)
> 0.25 | – | – | – | – | 25% | Cc1ccc(N2CCN(CCC(=O)N3c4ccccc4CC3C(=O)N(C)C)CC2)c(C)c1 (racemic)
> 0.25 | > 0.45 | – | – | – | 11% | CN(C)C(=O)C1Cc2ccccc2N1C(=O)CCN1CCN(Cc2ccccc2)CC1 (racemic)
> 0.25 | – | – | – | – | 3% | CN(C)C(=O)C1Cc2ccccc2N1C(=O)CCN1CCN(C2CCCC2)CC1 (racemic)
> 0.25 | – | – | – | – | 12% | CN(C)C(=O)C1Cc2ccccc2N1C(=O)CCN1CCN(C2CCCCCC2)CC1 (racemic)
> 0.25 | – | – | – | – | 12% | CN(C)C(=O)C1Cc2ccccc2N1C(=O)CCN1CCN(C2CCCCCCC2)CC1 (racemic)
> 0.25 | – | – | – | – | 16% | CN(C)C(=O)C1Cc2ccccc2N1C(=O)CCN1Cc2ccccc2C1 (racemic)
> 0.25 | – | – | – | – | 11% | CN(C)C(=O)C1Cc2ccccc2N1C(=O)CCN1CCc2ccccc2C1 (racemic)
> 0.25 | – | – | – | – | 15% | CN(C)C(=O)C1Cc2ccccc2N1C(=O)CCN1Cc2cccc3cccc(c23)C1 (racemic)
